pIC50: −log10 of the molar value. One block for each compound: values may come before it. Active and inactive are the calls of the source. The rule behind the calls is not given here.
Experiments:
[1] = target: T1, Hepatocyte growth factor receptor (Homo sapiens, UniProt P08581); assay: Inhibition of TPR-met autophosphorylation expressed in HEK293T cells after 150 mins by ELISA; type: cell-based; conditions: hek-293t
Outline: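 293T clone stably expressing activated TPR-Met under a CMV promoter, exposed to compound dilutions for 150 min. Autophosphorylation measured in lysates by ELISA with anti-phosphotyrosine (4G10), HRP reporter antibody and chemiluminescent read-out. IC50 from 4-parameter fit of triplicate means.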
Target sequence in this assay (P08581 25-1390 limits assumed): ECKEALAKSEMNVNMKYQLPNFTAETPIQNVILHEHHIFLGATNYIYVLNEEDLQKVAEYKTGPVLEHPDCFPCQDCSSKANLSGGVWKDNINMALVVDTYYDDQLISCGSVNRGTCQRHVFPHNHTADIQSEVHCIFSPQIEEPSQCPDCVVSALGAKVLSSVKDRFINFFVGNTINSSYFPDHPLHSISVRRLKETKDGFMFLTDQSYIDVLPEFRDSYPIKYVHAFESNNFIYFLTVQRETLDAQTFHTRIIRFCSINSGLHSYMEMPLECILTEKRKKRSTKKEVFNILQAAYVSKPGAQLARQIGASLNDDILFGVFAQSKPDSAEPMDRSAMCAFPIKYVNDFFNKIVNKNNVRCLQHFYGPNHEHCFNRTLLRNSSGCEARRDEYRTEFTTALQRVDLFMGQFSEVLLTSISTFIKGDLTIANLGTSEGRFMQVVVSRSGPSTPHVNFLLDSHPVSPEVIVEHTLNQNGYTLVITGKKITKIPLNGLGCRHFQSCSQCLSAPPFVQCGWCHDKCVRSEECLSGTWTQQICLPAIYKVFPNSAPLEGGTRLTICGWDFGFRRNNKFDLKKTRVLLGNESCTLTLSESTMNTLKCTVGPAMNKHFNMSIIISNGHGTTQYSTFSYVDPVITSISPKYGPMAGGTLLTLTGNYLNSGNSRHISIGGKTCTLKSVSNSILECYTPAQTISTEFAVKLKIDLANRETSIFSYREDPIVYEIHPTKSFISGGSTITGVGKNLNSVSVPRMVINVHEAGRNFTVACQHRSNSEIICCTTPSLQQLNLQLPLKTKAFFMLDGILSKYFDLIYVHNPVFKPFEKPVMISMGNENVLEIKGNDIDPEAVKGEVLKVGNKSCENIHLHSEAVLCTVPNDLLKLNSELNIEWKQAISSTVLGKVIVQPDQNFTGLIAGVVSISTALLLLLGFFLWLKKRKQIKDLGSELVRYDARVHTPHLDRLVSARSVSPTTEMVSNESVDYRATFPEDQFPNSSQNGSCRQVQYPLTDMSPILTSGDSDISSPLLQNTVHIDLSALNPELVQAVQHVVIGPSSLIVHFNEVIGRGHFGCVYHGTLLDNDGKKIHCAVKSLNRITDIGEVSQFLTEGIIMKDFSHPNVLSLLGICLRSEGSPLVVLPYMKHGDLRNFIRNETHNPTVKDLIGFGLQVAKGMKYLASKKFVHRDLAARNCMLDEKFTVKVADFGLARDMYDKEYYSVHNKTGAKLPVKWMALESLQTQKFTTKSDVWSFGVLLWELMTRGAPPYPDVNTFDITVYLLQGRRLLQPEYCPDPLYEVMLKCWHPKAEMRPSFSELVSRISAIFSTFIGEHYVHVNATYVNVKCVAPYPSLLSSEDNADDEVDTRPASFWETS

[2] = target: T1, Hepatocyte growth factor receptor; assay: Inhibition of GST-fused recombinant C-met expressed in baculovirus infected high five cells after 30 mins by DELFIA assay
Outline: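 GST-fused catalytic domains from baculovirus-infected cells, High Five for c-Met (MOI 1) and Sf9 for VEGFR2 (MOI 0.1). DELFIA on immobilized poly(Glu4,Tyr). Enzyme 25 nM (c-Met) or 5 nM (VEGFR2), pre-incubated 4 min on ice with inhibitor and Mg-ATP. Reaction at 30 °C, 30 min (c-Met) or 10 min (VEGFR2), stopped with EDTA. Europium anti-phosphotyrosine read by time-resolved fluorescence. Seven concentrations in triplicate; IC50 from four-parameter fit.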
Target sequence in this assay (P08581 whole entry): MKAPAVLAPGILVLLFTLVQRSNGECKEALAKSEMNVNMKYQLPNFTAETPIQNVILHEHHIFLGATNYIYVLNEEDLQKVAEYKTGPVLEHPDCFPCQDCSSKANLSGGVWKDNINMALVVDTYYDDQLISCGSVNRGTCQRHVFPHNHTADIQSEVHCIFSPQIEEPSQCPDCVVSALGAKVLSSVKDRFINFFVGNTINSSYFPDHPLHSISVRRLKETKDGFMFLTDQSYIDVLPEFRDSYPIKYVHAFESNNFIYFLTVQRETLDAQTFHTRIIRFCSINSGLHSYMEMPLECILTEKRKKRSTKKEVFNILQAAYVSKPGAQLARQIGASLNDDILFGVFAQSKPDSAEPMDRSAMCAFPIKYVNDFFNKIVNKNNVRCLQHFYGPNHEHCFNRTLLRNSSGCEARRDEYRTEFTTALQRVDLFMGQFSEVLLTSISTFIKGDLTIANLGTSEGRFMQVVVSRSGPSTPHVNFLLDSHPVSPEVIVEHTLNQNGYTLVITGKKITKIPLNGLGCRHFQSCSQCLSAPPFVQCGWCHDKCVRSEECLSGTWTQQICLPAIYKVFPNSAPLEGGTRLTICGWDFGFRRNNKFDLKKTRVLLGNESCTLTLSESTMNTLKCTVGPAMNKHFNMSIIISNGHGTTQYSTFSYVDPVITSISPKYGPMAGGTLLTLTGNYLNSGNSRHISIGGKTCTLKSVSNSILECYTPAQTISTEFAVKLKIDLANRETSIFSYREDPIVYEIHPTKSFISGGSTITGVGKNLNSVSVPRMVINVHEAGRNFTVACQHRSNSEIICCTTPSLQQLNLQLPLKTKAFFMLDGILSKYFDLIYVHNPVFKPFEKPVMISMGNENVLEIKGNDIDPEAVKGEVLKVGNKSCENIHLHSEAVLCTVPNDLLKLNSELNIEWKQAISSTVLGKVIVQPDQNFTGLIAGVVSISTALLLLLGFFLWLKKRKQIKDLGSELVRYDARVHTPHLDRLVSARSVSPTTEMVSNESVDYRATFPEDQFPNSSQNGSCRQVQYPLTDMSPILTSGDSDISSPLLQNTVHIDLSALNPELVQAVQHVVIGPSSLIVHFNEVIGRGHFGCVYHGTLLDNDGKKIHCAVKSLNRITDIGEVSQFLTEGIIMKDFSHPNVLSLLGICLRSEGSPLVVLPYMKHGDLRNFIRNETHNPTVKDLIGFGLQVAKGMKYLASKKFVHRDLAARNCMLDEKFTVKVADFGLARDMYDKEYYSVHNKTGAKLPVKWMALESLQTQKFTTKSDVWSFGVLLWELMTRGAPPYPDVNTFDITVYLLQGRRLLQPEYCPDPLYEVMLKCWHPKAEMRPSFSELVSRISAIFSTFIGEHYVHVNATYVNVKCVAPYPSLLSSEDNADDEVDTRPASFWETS

[3] = Half life in rat at 2.17 to 2.86 mg/kg, iv; type: ADME, organism-based; parameters: dose 2.17-2.86 mg/kg, route intravenous; conditions: in vivo
Outline: (§1)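 Rat pharmacokinetics with intravenous dosing at 2.17–2.86 mg/kg and oral dosing at 4.28–4.98 mg/kg. Oral Cmax and AUC normalised per mg/kg.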

[4] = Volume of distribution at steady state in rat at 2.17 to 2.86 mg/kg, iv and 4.28 to 4.98 mg/kg, po; type: ADME, organism-based; conditions: in vivo, read-out: Vdss; outline: as §1
[5] = Oral bioavailability in rat at 4.28 to 4.98 mg/kg; type: ADME, organism-based; conditions: in vivo; outline: as §1
[6] = Tmax in rat at 4.28 to 4.98 mg/kg, po; type: ADME, organism-based; parameters: dose 4.28-4.98 mg/kg, route oral; conditions: in vivo; outline: as §1
Rattus norvegicus = assay: Cmax in rat at 4.28 to 4.98 mg/kg, po; type: ADME, organism-based; parameters: dose 4.28-4.98 mg/kg, route oral; conditions: in vivo; outline: as §1
[7] = Clearance in rat at 2.17 to 2.86 mg/kg, iv and 4.28 to 4.98 mg/kg, po; type: ADME, organism-based; conditions: in vivo; outline: as §1
[8] = target: T2, Vascular endothelial growth factor receptor 2 (Homo sapiens, UniProt P35968); assay: Inhibition of GST-fused recombinant VEGFR2 expressed in baculovirus infected Sf9 cells after 30 mins by DELFIA assay
T2 sequence (P35968 whole entry, the tested form may be a part): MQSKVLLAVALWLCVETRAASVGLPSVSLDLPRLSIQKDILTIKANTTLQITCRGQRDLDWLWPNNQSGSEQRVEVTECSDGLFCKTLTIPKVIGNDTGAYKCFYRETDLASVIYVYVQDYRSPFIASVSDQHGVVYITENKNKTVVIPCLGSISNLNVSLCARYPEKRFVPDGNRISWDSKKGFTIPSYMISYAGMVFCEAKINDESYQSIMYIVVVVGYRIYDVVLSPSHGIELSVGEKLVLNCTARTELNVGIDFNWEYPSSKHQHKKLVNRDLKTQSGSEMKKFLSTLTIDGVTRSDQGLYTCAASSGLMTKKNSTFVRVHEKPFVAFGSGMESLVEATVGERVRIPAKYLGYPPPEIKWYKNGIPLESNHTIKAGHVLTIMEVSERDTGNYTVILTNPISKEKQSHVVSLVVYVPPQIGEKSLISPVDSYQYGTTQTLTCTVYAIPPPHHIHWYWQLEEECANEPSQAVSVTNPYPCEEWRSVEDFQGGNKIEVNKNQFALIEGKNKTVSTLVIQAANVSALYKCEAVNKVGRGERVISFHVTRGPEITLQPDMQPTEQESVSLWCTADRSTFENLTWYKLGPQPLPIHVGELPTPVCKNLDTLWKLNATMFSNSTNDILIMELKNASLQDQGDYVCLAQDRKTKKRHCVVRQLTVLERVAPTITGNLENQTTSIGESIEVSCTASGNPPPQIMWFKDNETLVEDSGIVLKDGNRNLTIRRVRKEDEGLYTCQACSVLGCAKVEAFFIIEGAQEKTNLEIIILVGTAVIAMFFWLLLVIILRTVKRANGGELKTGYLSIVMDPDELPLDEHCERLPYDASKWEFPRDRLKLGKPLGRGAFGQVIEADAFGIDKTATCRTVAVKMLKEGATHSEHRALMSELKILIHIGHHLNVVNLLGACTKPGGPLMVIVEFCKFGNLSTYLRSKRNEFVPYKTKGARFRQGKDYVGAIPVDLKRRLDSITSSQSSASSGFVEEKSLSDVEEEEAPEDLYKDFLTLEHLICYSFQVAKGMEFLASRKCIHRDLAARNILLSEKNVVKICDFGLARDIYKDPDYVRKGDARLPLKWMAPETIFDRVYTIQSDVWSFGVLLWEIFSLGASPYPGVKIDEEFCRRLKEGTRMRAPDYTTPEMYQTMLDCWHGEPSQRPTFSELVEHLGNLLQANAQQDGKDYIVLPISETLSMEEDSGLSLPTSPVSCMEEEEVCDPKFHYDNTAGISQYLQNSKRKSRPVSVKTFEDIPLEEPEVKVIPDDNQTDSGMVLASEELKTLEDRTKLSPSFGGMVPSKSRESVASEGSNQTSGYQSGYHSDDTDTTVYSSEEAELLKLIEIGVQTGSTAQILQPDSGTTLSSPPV

[9] = target: Ephrin type-B receptor 4 (Homo sapiens) (UniProt P54760); assay: Inhibition of EphB4 at 100 nM by radiometric protein kinase assay
Outline: (§2)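 Single-concentration kinase selectivity panel run as radiometric protein kinase assays by an outside screening service; percent inhibition reported.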

[10] = target: Vascular endothelial growth factor receptor 1 (Homo sapiens) (UniProt P17948); assay: Inhibition of VEGFR1 at 100 nM by radiometric protein kinase assay; outline: as §2
[11] = target: Receptor-type tyrosine-protein kinase FLT3 (Homo sapiens) (UniProt P36888); assay: Inhibition of Flt3 at 100 nM by radiometric protein kinase assay; outline: as §2
DU-145 = assay: Inhibition of HGF-induced scattering in human DU145 cells; type: functional, cell-based
[12] = target: Vascular endothelial growth factor receptor 3 (Homo sapiens) (UniProt P35916); assay: Inhibition of VEGFR3 at 100 nM by radiometric protein kinase assay; outline: as §2
[13] = target: Platelet-derived growth factor receptor alpha (Homo sapiens) (UniProt P16234); assay: Inhibition of PDGFRalpha at 100 nM by radiometric protein kinase assay; outline: as §2
[14] = target: T2, Vascular endothelial growth factor receptor 2; assay: Inhibition of VEGFR2 assessed as inhibition of ERK phosphorylation
Outline: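 Cellular assay: ERK phosphorylation was measured after VEGF stimulation.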

[15] = target: Aurora kinase A (Homo sapiens) (UniProt O14965); assay: Inhibition of Aurora A at 100 nM by radiometric protein kinase assay; outline: as §2
[16] = target: Mast/stem cell growth factor receptor Kit (Homo sapiens) (UniProt P10721); assay: Inhibition of c-Kit at 100 nM by radiometric protein kinase assay; outline: as §2
[17] = Antitumor activity against human U87MG cells xenografted model assessed as tumor growth inhibition at 40 mg/kg, po qd after 10 days; type: functional, U-87MG ATCC; conditions: U-87 MG, 240 h, read-out: TGI
HUVEC [18] = assay: Antiproliferative activity against HUVEC cells assessed as inhibition of […] proliferation; type: functional, cell-based; conditions: Homo sapiens
HUVEC [19] = assay: Antiangiogenic activity in HUVEC cells assessed as inhibition of VEGF-induced tubule growth at 100 nM; type: functional, cell-based; conditions: Homo sapiens
HUVEC [20] = assay: Antiangiogenic activity in HUVEC cells assessed as inhibition of VEGF-induced tubule growth; type: functional, cell-based; conditions: Homo sapiens
MKN-45 = assay: Antitumor activity against human MKN45 cells xenografted model assessed as tumor growth inhibition at 40 mg/kg, po qd after 12 days; type: functional; conditions: MKN-45, 288 h, read-out: TGI
[21] = target: Cyclin-dependent kinase 2/cyclin E (Homo sapiens) (UniProt P24864+P24941+O96020); assay: Inhibition of CDK2/Cyclin E at 100 nM by radiometric protein kinase assay; type: protein-complex assay; outline: as §2
[22] = target: Inhibitor of nuclear factor kappa-B kinase subunit beta (Homo sapiens) (UniProt O14920); assay: Inhibition of IKK-beta at 100 nM by radiometric protein kinase assay; outline: as §2
[23] = target: Angiopoietin-1 receptor (Homo sapiens) (UniProt Q02763); assay: Inhibition of […] at 100 nM by radiometric protein kinase assay; outline: as §2
A549 [24] = assay: Antitumor activity against human A549 cells xenografted model assessed as tumor growth inhibition at 40 mg/kg, po qd after 14 days; type: functional; conditions: A549, 336 h, read-out: TGI
A549 [25] = assay: Inhibition of HGF-induced cell migration in human A549 cells by wound healing assay; type: functional, cell-based
[26] = target: Glycogen synthase kinase-3 beta (Homo sapiens) (UniProt P49841); assay: Inhibition of GSK3-beta at 100 nM by radiometric protein kinase assay; outline: as §2
Sequence of Glycogen synthase kinase-3 beta (Homo sapiens) (P49841 whole entry, looked up): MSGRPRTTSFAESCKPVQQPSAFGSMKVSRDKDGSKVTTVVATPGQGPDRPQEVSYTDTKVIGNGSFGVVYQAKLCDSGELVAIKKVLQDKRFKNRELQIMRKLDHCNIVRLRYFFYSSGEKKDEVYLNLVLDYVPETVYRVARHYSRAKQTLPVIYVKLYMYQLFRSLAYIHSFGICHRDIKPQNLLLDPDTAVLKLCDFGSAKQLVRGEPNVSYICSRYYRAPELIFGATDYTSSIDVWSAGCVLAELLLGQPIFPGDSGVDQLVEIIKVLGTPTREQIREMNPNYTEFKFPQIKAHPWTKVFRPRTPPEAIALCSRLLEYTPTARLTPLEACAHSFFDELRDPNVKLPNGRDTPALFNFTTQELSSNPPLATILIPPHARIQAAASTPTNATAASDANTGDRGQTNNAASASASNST

[27] = target: Proto-oncogene tyrosine-protein kinase Src (Homo sapiens) (UniProt P12931); assay: Inhibition of c-SRC at 100 nM by radiometric protein kinase assay; outline: as §2
Sequence of Proto-oncogene tyrosine-protein kinase Src (Homo sapiens) (P12931 2-536 limits assumed): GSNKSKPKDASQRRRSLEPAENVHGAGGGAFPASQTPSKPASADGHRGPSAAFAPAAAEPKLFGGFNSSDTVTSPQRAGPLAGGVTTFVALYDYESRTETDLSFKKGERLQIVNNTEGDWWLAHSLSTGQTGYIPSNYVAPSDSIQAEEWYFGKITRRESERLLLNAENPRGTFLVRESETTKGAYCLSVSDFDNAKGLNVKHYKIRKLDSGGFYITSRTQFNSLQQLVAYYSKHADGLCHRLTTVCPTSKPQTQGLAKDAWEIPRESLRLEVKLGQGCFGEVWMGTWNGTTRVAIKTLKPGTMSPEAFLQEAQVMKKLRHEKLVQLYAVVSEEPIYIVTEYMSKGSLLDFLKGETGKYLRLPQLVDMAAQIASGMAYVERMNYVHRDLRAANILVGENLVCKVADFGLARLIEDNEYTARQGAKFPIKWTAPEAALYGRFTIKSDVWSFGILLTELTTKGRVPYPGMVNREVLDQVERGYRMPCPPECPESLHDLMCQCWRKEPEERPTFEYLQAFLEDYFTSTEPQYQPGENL

[28] = target: Epidermal growth factor receptor (Homo sapiens) (UniProt P00533); assay: Inhibition of EGFR at 100 nM by radiometric protein kinase assay; outline: as §2
[29] = target: RAC-alpha serine/threonine-protein kinase (Homo sapiens) (UniProt P31749); assay: Inhibition of PKBalpha at 100 nM by radiometric protein kinase assay; outline: as §2

SMILES: O=C(CC(=O)Nc1ccc(Oc2ccnc3cc(C(=O)N4CCCC4)sc23)c(F)c1)Nc1ccccc1
pIC50 [1]: 5.70

SMILES: Cn1ccnc1C(=O)c1cc2nccc(Oc3ccc(NC(=O)CC(=O)Nc4ccccc4)cc3F)c2s1
pIC50 [1]: 7.40 | pIC50 [2]: 7.44

SMILES: CCn1cnc(C(=O)c2cc3nccc(Oc4ccc(NC(=O)CC(=O)Nc5ccccc5)cc4F)c3s2)c1
half-life [3]: 2.6 h | Vd [4]: 0.82 L/kg | bioavailability [5]: 12% | pIC50 [1]: 6.74 | Tmax [6]: 5.7 h | pIC50 [2]: 7.72 | Cmax normalised (Rattus norvegicus): 0.18 µM/mg/kg | clearance [7]: 5.5 mL/min/kg

SMILES: CN(C)CCn1cnc(C(=O)c2cc3nccc(Oc4ccc(NC(=O)CC(=O)Nc5ccccc5)cc4F)c3s2)c1
pIC50 [1]: 6.72 | pIC50 [2]: 7.70

SMILES: CCn1cnc(-c2cc3nccc(Oc4ccc(NC(=O)CC(=O)Nc5ccccc5F)cc4F)c3s2)c1
pIC50 [1]: 7.46 | pIC50 [2]: 7.49

SMILES: CCn1cnc(-c2cc3nccc(Oc4ccc(NC(=O)C5(C(=O)Nc6ccccc6F)CC5)cc4F)c3s2)c1
pIC50 [1]: 6.92 | pIC50 [2]: 7.42

SMILES: CN(C)[C@@H]1CCN(C(=O)c2cc3nccc(Oc4ccc(NC(=O)CC(=O)Nc5ccccc5)cc4F)c3s2)C1
pIC50 [1]: 6.25

SMILES: CCn1cnc(-c2cc3nccc(Oc4ccc(NC(=O)CC(=O)Nc5cccc(F)c5)cc4F)c3s2)c1
pIC50 [8]: 8.00 | pIC50 [1]: 6.06 | pIC50 [2]: 7.28

SMILES: CCn1cnc(-c2cc3nccc(Oc4ccc(NC(=O)CC(=O)N(C)c5ccccc5)cc4F)c3s2)c1
half-life [3]: 0.91 h | Vd [4]: 0.33 L/kg | bioavailability [5]: 60% | pIC50 [1]: 7.51 | Tmax [6]: 0.5 h | pIC50 [2]: 7.48 | Cmax normalised (Rattus norvegicus): 0.29 µM/mg/kg | clearance [7]: 8.67 mL/min/kg

SMILES: CCn1cnc(-c2cc3nccc(Oc4ccc(NC(=O)C5(C(=O)Nc6ccccc6)CC5)cc4F)c3s2)c1
inhibition [9]: 95% | half-life [3]: 3.1 h | inhibition [10]: 98% | Vd [4]: 2.2 L/kg | inhibition [11]: 100% | pIC50 (DU-145): 7.40 | inhibition [12]: 97% | inhibition [13]: 99% | pIC50 [14]: 9.00 | inhibition [15]: 96% | inhibition [16]: 99% | inhibition in vivo at 40 mg/kg [17]: 70% | bioavailability [5]: 33% | pIC50 (HUVEC [18]): 9.52 | Activity (HUVEC [19]): Active | pIC50 (HUVEC [20]): > 8.52 | inhibition in vivo at 40 mg/kg (MKN-45): 101% | inhibition [21]: < 5% | inhibition [22]: < 5% | inhibition [23]: 100% | pIC50 [1]: 8.40 | Tmax [6]: 2 h | inhibition in vivo at 40 mg/kg (A549 [24]): 54% | pIC50 [2]: 7.62 | pIC50 (A549 [25]): 6.66 | Cmax normalised (Rattus norvegicus): 0.1 µM/mg/kg | inhibition [26]: < 5% | inhibition [27]: 93% | clearance [7]: 16.5 mL/min/kg | inhibition [28]: < 5% | inhibition [29]: < 5%

SMILES: CCn1cnc(-c2cc3nccc(Oc4ccc(NC(=O)CC(=O)Nc5ccc(F)cc5)cc4F)c3s2)c1
pIC50 [2]: 7.62

SMILES: CCn1cnc(-c2cc3nccc(Oc4ccc(NC(=O)CC(=O)Nc5ccccc5O)cc4F)c3s2)c1
pIC50 [1]: 6.22 | pIC50 [2]: 7.59

More lines, now with the values ahead:

pIC50 [1]: 6.82 | pIC50 [2]: 7.04
SMILES: CCn1cnc(-c2cc3nccc(Oc4ccc(NC(=O)CC(=O)Nc5ccccc5C(F)(F)F)cc4F)c3s2)c1

pIC50 [8]: 8.00 | pIC50 [1]: 6.23 | pIC50 [2]: 7.28
SMILES: CCn1cnc(-c2cc3nccc(Oc4ccc(NC(=O)CC(=O)NC5CCCCC5)cc4F)c3s2)c1

pIC50 [1]: < 5.30 | pIC50 [2]: 7.44
SMILES: O=C(O)Cn1cnc(C(=O)c2cc3nccc(Oc4ccc(NC(=O)CC(=O)Nc5ccccc5)cc4F)c3s2)c1

pIC50 [1]: 6.47 | pIC50 [2]: 7.60
SMILES: Cn1cnc(C(=O)c2cc3nccc(Oc4ccc(NC(=O)CC(=O)Nc5ccccc5)cc4F)c3s2)c1

pIC50 [1]: 7.36
SMILES: CCn1cnc(-c2cc3nccc(Oc4ccc(NC(=O)CC(=O)Nc5ccccc5OC)cc4F)c3s2)c1
